The results in this text go back to ChEMBL document CHEMBL1671867, “Novel polymyxin derivatives carrying only three positive charges are effective antibacterial agents” (Antimicrob Agents Chemother, 2008).

The subject of data set [1] is Escherichia coli. In words: Antibacterial activity against Escherichia coli ATCC […] by Etest method in presence of 2 ug/ml NAB7062. The class given is functional.
The test system of data set [2] is Escherichia coli. As to the kind of experiment: Antibacterial activity against Escherichia coli IH3080 by Etest method. In kind it is functional. The procedure, abridged:
(§1)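 E-strip MIC on Mueller-Hinton agar without added peptide; inoculum per manufacturer, matching CLSI M2-A9.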

Data set [3] concerns Escherichia coli. In words: Antibacterial activity against Escherichia coli ATCC […] by Etest method in presence of 1 ug/ml NAB7061. The class given is functional.
In data set [4] the test system is Escherichia coli. In words: Antibacterial activity against Escherichia coli ATCC […] by Etest method in presence of 4 ug/ml NAB7064. The class given is functional.
Data set [5] has as its system Escherichia coli. In words: Antibacterial activity against Escherichia coli IH3080 by Etest method in presence of 1 ug/ml NAB7061. In kind it is functional.
Data set [6] concerns Enterobacter cloacae. In words: Antibacterial activity against Enterobacter cloacae ATCC 23355 by Etest method. The class given is functional. The gist of the method: as §1
For data set [7], the system named is Enterobacter cloacae. In words: Antibacterial activity against Enterobacter cloacae ATCC 23355 […] by Etest method in presence of 2 ug/ml NAB7062. In kind it is functional.
In data set [8] the test system is Klebsiella pneumoniae. In words: Antibacterial activity against Klebsiella pneumoniae ATCC 13883 by Etest method in presence of NAB7061. In kind it is functional. The gist of the method:
(§2)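 MICs of the antibiotic taken from E-strips on Mueller-Hinton agar, run both with and without peptide. […] Inoculum was prepared per the strip manufacturer, matching CLSI M2-A9.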

Data set [9] deals with Klebsiella pneumoniae. In words: Antibacterial activity against Klebsiella pneumoniae ATCC 13883 by Etest method. The class given is functional. The procedure, abridged:
as §2

Data set [10] concerns Escherichia coli. As to the kind of experiment: Antibacterial activity against Escherichia coli IH3080 by Etest method in presence of 4 ug/ml NAB7064. The class given is functional.
For data set [11], the system named is Escherichia coli. In words: Ratio of the MIC for Escherichia coli IH3080 in the absence of NAB7061 to MIC for Escherichia coli IH3080 in the presence of 4 ug/ml of NAB7061. In kind it is functional.
In data set [12] the test system is Klebsiella pneumoniae. As to the kind of experiment: Antibacterial activity against Klebsiella pneumoniae ATCC 13883 by Etest method in presence of 4 ug/ml NAB7061. The class given is functional. The gist of the method: as §2
Data set [13] deals with Klebsiella pneumoniae. In words: Antibacterial activity against Klebsiella pneumoniae ATCC 13883 by Etest method in presence of 1 ug/ml NAB7061. The class given is functional. The procedure, abridged:
as §2

In data set [14] the test system is Enterobacter cloacae. In words: Antibacterial activity against Enterobacter cloacae ATCC 23355 […] by Etest method in presence of 4 ug/ml NAB7064. In kind it is functional.
In data set [15] the test system is Escherichia coli. In words: Antibacterial activity against Escherichia coli IH3080 by Etest method in presence of NAB7061. In kind it is functional.
Data set [16] relates to Enterobacter cloacae. In words: Antibacterial activity against Enterobacter cloacae ATCC 23355 […] by Etest method in presence of 1 ug/ml NAB7061. The class given is functional.
In data set [17] the test system is Klebsiella pneumoniae. In words: Antibacterial activity against Klebsiella pneumoniae ATCC 13883 by Etest method in presence of 2 ug/ml NAB7061. The class given is functional. The procedure, abridged: as §2
The test system of data set [18] is Escherichia coli. As to the kind of experiment: Antibacterial activity against Escherichia coli ATCC […] by Etest method in presence of NAB7061. The class given is functional.
The subject of data set [19] is Escherichia coli. As to the kind of experiment: Antibacterial activity against Escherichia coli ATCC 25992 by Etest method. The class given is functional. The procedure, abridged: as §1
Data set [20] concerns Escherichia coli. As to the kind of experiment: Ratio of the MIC for Escherichia coli ATCC 25992 in the absence of NAB7061 to MIC for Escherichia coli ATCC 25992 in the presence of 4 ug/ml of NAB7061. In kind it is functional.
The test system of data set [21] is Enterobacter cloacae. In words: Antibacterial activity against Enterobacter cloacae ATCC 23355 […] by Etest method in presence of NAB7061. The class given is functional.
Data set [22] deals with Klebsiella pneumoniae. As to the kind of experiment: Ratio of the MIC for Klebsiella pneumoniae ATCC 13883 in the absence of NAB7061 to MIC for Klebsiella pneumoniae ATCC 13883 in the presence of 4 ug/ml of NAB7061. In kind it is functional.
The test system of data set [23] is Enterobacter cloacae. In words: Ratio of the MIC for Enterobacter cloacae ATCC 23355 in the absence of NAB7061 to MIC for Enterobacter cloacae ATCC 23355 […] in the presence of 4 ug/ml of NAB7061. In kind it is functional.
The test system of data set [24] is Escherichia coli. As to the kind of experiment: Antibacterial activity against Escherichia coli IH3080 by Etest method in presence of 2 ug/ml NAB7062. The class given is functional.
Data set [25] can be described thus: Inhibition of [3H]gentamicin binding to brush border membrane of renal cortex. The procedure, abridged:
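Brush border membrane vesicles prepared from male albino rat renal cortex by Mg2+-EGTA precipitation. Incubated with 20 μM [3H]gentamicin in 10 mM HEPES pH 7.5 with 300 mM mannitol, with or without compound, 60 min at 4°C. Then filtered, washed, and bound radioactivity counted by scintillation. IC50 fitted with the Hill equation.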

The subject of a further data set is V79. In words: Cytotoxicity against chinese hamster V79 cells at […] to 128 ug/ml after 24 hrs. In kind it is cell-based, Cricetulus griseus. Conditions: v79, 24 h.

Molecules are shown by their SMILES. Converted amounts (≈) assume the structure as drawn. Bridge positions count the residues as written; N and C are the ends. Square brackets hold non-standard residues; d marks the D form. Peptide text beside a SMILES is read from it. * marks the point of attachment. Decanoyl = CCCCCCCCCC(=O)*; Octanoyl = CCCCCCCC(=O)*; Dab = NCC[C@H](N)C(=O)O; Abu = CC[C@H](N)C(=O)O

Consider `C/C(=C\C(=O)OCCCCCCCCC(=O)O)C[C@@H]1OC[C@H](C[C@@H]2O[C@H]2[C@@H](C)[C@H](C)O)[C@@H](O)[C@H]1O` [MUPIROCIN], for which the minimal inhibitory concentration (MIC) came to 4 µg/mL with Escherichia coli [1]; 128 µg/mL (≈ 256 µM) against Escherichia coli [2]; 16 µg/mL in the data set on Escherichia coli [3]; 1.5 µg/mL in the data set on Escherichia coli [4]; 16 µg/mL with Escherichia coli [5]; 48 µg/mL (≈ 95.9 µM) against Enterobacter cloacae [6]. For the same molecule, the MIC in the data set with Enterobacter cloacae [7] was 8 µg/mL; in the data set with Klebsiella pneumoniae [8] it was at most 0.167 µg/mL; against Klebsiella pneumoniae [9], 64 µg/mL (≈ 128 µM); with Escherichia coli [10], 1.5 µg/mL; with Klebsiella pneumoniae [12], 2 µg/mL; in the data set with Klebsiella pneumoniae [13], 24 µg/mL. The MIC worked out at 0.19 µg/mL in the data set with Enterobacter cloacae [14]; 0.146 µg/mL in the data set on Escherichia coli [15]; 24 µg/mL in the data set with Enterobacter cloacae [16]; 12 µg/mL with Klebsiella pneumoniae [17]; 256 µg/mL (≈ 511 µM) in the data set with Escherichia coli [19]; 0.293 µg/mL in the data set on Enterobacter cloacae [21]. Further, the minimum inhibitory concentration (MIC) with Escherichia coli [24] amounted to 12 µg/mL. The Ratio in the data set on Escherichia coli [11] was 64; in the data set with Escherichia coli [20], 64; with Klebsiella pneumoniae [22], 24; in the data set with Enterobacter cloacae [23] it was 250. In addition, the “fractional inhibitory concentration index (FICI)” value in the data set on Escherichia coli [18] came out at 0.127.

With `CCCCCCCC(=O)N[C@H](C(=O)N[C@@H](CC)C(=O)N[C@H]1CCNC(=O)[C@H]([C@@H](C)O)NC(=O)[C@H](CCN)NC(=O)[C@H](CCN)NC(=O)[C@H](CC(C)C)NC(=O)[C@@H](Cc2ccccc2)NC(=O)[C@H](CCN)NC1=O)[C@@H](C)O` (Octanoyl-T[Abu][Dab][Dab][dF]L[Dab][Dab]T; lactam 3-C), the 50% inhibitory concentration (IC50) in data set [25] was found to be 187 µM. In the data set on V79, the Activity result is reported as “Non-toxic”.

The molecule `CCCCCCCCCC(=O)N[C@H](C(=O)N[C@H](CO)C(=O)N[C@H]1CCNC(=O)[C@H]([C@@H](C)O)NC(=O)[C@H](CCN)NC(=O)[C@H](CCN)NC(=O)[C@H](CC(C)C)NC(=O)[C@@H](Cc2ccccc2)NC(=O)[C@H](CCN)NC1=O)[C@@H](C)O` (Decanoyl-T[dS][Dab][Dab][dF]L[Dab][Dab]T; lactam 3-C) yielded an IC50 in data set [25] of 198 µM. Besides, in the data set with V79, the Activity result is on record as “Non-toxic”.

As for `CC[C@H]1OC(=O)[C@H](C)[C@@H](O[C@H]2C[C@@](C)(OC)[C@@H](O)[C@H](C)O2)[C@H](C)[C@@H](O[C@@H]2O[C@H](C)C[C@H](N(C)C)[C@H]2O)[C@](C)(O)C[C@@H](C)C(=O)[C@H](C)[C@@H](O)[C@]1(C)O` [ERYTHROMYCIN], the MIC worked out at 2 µg/mL with Escherichia coli [1]; 16 µg/mL (≈ 21.8 µM) against Escherichia coli [2]; 6 µg/mL in the data set on Escherichia coli [3]; 0.75 µg/mL in the data set with Escherichia coli [4]; 4 µg/mL in the data set on Escherichia coli [5]; 64 µg/mL (≈ 87.2 µM) against Enterobacter cloacae [6]. The MIC is 8 µg/mL in the data set with Enterobacter cloacae [7]; at most 0.143 µg/mL in the data set with Klebsiella pneumoniae [8]; 24 µg/mL (≈ 32.7 µM) against Klebsiella pneumoniae [9]; 0.38 µg/mL in the data set with Escherichia coli [10]; 0.5 µg/mL in the data set with Klebsiella pneumoniae [12]; 4 µg/mL with Klebsiella pneumoniae [13]. Further, the MIC came out at 1.5 µg/mL with Enterobacter cloacae [14]; 0.25 µg/mL in the data set with Escherichia coli [15]; 48 µg/mL in the data set on Enterobacter cloacae [16]; 2 µg/mL in the data set with Klebsiella pneumoniae [17]; 32 µg/mL (≈ 43.6 µM) in the data set on Escherichia coli [19]; 0.375 µg/mL in the data set with Enterobacter cloacae [21]. Further, in the data set with Escherichia coli [24], the MIC worked out at 2 µg/mL. In addition, the Ratio in the data set with Escherichia coli [11] is 32; in the data set with Escherichia coli [20], 32; in the data set with Klebsiella pneumoniae [22] it was 24; in the data set with Enterobacter cloacae [23], 21. Moreover, the “fractional inhibitory concentration index (FICI)” value in the data set on Escherichia coli [18] amounted to 0.188.

`CCCCCCCC(=O)N[C@H](C(=O)N[C@H](CO)C(=O)N[C@H]1CCNC(=O)[C@H]([C@@H](C)O)NC(=O)[C@H](CCN)NC(=O)[C@H](CCN)NC(=O)[C@H](CC(C)C)NC(=O)[C@@H](Cc2ccccc2)NC(=O)[C@H](CCN)NC1=O)[C@@H](C)O` gave a half-inhibitory concentration (IC50) in data set [25] of 264 µM. Also, in the data set with V79, the Activity entry is given as “Non-toxic”.

Take `CC[C@H]1OC(=O)[C@H](C)[C@@H](O[C@H]2C[C@@](C)(OC)[C@@H](O)[C@H](C)O2)[C@H](C)[C@@H](O[C@@H]2O[C@H](C)C[C@H](N(C)C)[C@H]2O)[C@](C)(O)C[C@@H](C)CN(C)[C@H](C)[C@@H](O)[C@]1(C)O` [AZITHROMYCIN]: the MIC worked out at 0.19 µg/mL with Escherichia coli [1]; 2 µg/mL (≈ 2.67 µM) in the data set with Escherichia coli [2]; 0.5 µg/mL in the data set with Escherichia coli [3]; 0.094 µg/mL with Escherichia coli [4]; 0.75 µg/mL with Escherichia coli [5]; 6 µg/mL (≈ 8.01 µM) with Enterobacter cloacae [6]. Besides, the MIC with Enterobacter cloacae [7] is 1.5 µg/mL; with Klebsiella pneumoniae [8], at most 0.126 µg/mL; in the data set on Klebsiella pneumoniae [9], 2 µg/mL (≈ 2.67 µM); with Escherichia coli [10], 0.064 µg/mL; in the data set with Klebsiella pneumoniae [12], 0.047 µg/mL; with Klebsiella pneumoniae [13], 0.19 µg/mL. In addition, the MIC stood at 0.19 µg/mL with Enterobacter cloacae [14]; 0.173 µg/mL in the data set with Escherichia coli [15]; 4 µg/mL in the data set with Enterobacter cloacae [16]; 0.19 µg/mL in the data set on Klebsiella pneumoniae [17]; 3 µg/mL (≈ 4.01 µM) against Escherichia coli [19]; 0.438 µg/mL with Enterobacter cloacae [21]. In addition, the minimum inhibitory concentration (MIC) in the data set with Escherichia coli [24] worked out at 0.19 µg/mL. Further, the Ratio in the data set on Escherichia coli [11] came out at 31; in the data set on Escherichia coli [20], 24; with Klebsiella pneumoniae [22] it was 31; with Enterobacter cloacae [23], 32. Further, the “fractional inhibitory concentration index (FICI)” value with Escherichia coli [18] is 0.157.
